Source: ChEMBL document CHEMBL3596120, “Discovery of natural alkaloid bouchardatine as a novel inhibitor of adipogenesis/lipogenesis in 3T3-L1 adipocytes” (Bioorg Med Chem, 2015)
Activity calls are given as the source filed them.

Experiments:
3T3-L1 [1] = assay: Activation of AMPK in mouse 3T3L1 cells assessed as increase in ACC Ser79 phosphorylation at 0.2 mM after 9 days by Western blot method; assay type: cell-based
How it was run: (§1)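 Mouse 3T3-L1 cells taken through the differentiation protocol, with compound or DMSO vehicle given from day 0 and renewed at day 3. Cells lysed on ice for 0.5 h in RIPA with PMSF, Na3VO4, NaF and protease inhibitors, then centrifuged at 12,000g. Lysates run on 12% SDS-PAGE and transferred to PVDF. Blots probed overnight at 4 °C and detected with HRP secondary. Bands quantified by optical density against GAPDH. Three independent experiments.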

[2] = Reduction in SREBP-1c protein expression in mouse 3T3L1 cells at 0.2 mM after 3 days by Western blot method; assay type: functional, cell-based; settings: 3T3-L1
How it was run: (§2)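 3T3-L1 preadipocytes grown in DMEM with 10% FBS at 37 °C under 5% CO2. Differentiation starts 2 days post-confluence (day 0) with IBMX, 100 ng/mL dexamethasone and insulin for 3 d, then insulin in 10% FBS/DMEM for 3 d, then basic medium for 3 d. Compound is added on day 0 and renewed at day 3. Vehicle control receives the same volume of DMSO.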

3T3-L1 [3] = assay: Inhibition of adipogenesis in mouse 3T3L1 cells assessed as reduction in triglyceride content at 0.2 mM by colorimetric assay; assay type: functional, cell-based
[4] = Reduction in SCD1 protein expression in mouse 3T3L1 cells at 0.2 mM after 3 days by Western blot method; assay type: functional, cell-based; settings: 3T3-L1; how it was run: as §2
[5] = Reduction in C/EBPalpha protein expression in mouse 3T3L1 cells at 0.2 mM after 3 days by Western blot method; assay type: functional, cell-based; settings: 3T3-L1; how it was run: as §1
[6] = Reduction in PPARgamma protein expression in mouse 3T3L1 cells at 0.2 mM after 3 days by Western blot method; assay type: functional, cell-based; settings: 3T3-L1; how it was run: as §2
[7] = Reduction in FAS protein expression in mouse 3T3L1 cells at 0.2 mM after 3 days by Western blot method; assay type: functional, cell-based; settings: 3T3-L1; how it was run: as §2
3T3-L1 [8] = assay: Effect on in AMPKalpha protein expression in mouse 3T3L1 cells at 25 uM after 0.5 to 4 hrs by Western blot method; assay type: functional, cell-based
3T3-L1 [9] = assay: Increase in AMPKalpha Thr172 phosphorylation in mouse 3T3L1 cells at 0.2 mM after 9 days by Western blot method; assay type: cell-based; how it was run: as §1

Measured: Activity

NC(=O)c1ncn([C@@H]2O[C@H](CO)[C@@H](O)[C@H]2O)c1N
inactive: 3T3-L1 [8]
active: 3T3-L1 [1] | [2] | 3T3-L1 [3] | [4] | [5] | [6] | [7] | 3T3-L1 [9]
